Columns and labels:
[1] = molecular target: T1, Human immunodeficiency virus type 1 integrase (Human immunodeficiency virus 1, UniProt Q7ZJM1); assay: Inhibition of recombinant HIV1 integrase using unprocessed donor DNA by coupled assay
In short: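 Unprocessed donor DNA and inhibitor incubated with recombinant integrase together for 30 min, then target DNA added; strand-transfer product measured. Final DMSO 10%. IC50 from serial 2-fold dilutions in duplicate or triplicate; values without error limits are the average of these.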

[2] = molecular target: T1, Human immunodeficiency virus type 1 integrase; assay: Inhibition of recombinant HIV1 integrase using preprocessed donor DNA treated after washing excess enzyme by strand transfer assay
In short: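 Integrase preincubated with preprocessed donor DNA, unbound enzyme washed off, then target DNA and inhibitor added together. Strand transfer product measured. Final DMSO 10%. IC50 from serial 2-fold dilutions run in duplicate or triplicate; values without error limits are the average of these.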

[3] = molecular target: Type II restriction enzyme EcoRI (Escherichia coli, UniProt P00642); assay: Inhibition of Escherichia coli ECOR1
[4] = Inhibition of DNAse
[5] = molecular target: T1, Human immunodeficiency virus type 1 integrase; assay: Inhibition of HIV1 integrase assessed as inhibition of 3'-end processing reaction
In short: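 Specific 3′-end processing of LTR donor-sequence oligonucleotide substrates, run with […]. IC₅₀ values without error limits are the average of duplicate or triplicate data sets.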

[6] = test system: Human immunodeficiency virus 1; assay: Antiviral activity against HIV1 infected in human H9 cells; type: functional; details: Human immunodeficiency virus 1, H9; read-out: CIC95
In short: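 Multiple-cycle viral spread assay in HIV-1-infected H9 T-lymphoid cells; value is CIC95, the concentration giving >95% protection from viral infection.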

T1 sequence (Q7ZJM1 whole entry): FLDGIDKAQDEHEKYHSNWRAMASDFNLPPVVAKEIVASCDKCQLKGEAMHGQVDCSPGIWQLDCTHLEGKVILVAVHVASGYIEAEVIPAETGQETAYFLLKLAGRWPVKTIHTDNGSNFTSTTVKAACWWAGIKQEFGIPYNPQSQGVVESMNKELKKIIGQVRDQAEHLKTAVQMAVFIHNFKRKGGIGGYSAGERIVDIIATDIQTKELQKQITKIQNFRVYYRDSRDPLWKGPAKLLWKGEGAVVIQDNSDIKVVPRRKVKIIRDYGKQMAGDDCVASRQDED
Type II restriction enzyme EcoRI, sequence (P00642 whole entry): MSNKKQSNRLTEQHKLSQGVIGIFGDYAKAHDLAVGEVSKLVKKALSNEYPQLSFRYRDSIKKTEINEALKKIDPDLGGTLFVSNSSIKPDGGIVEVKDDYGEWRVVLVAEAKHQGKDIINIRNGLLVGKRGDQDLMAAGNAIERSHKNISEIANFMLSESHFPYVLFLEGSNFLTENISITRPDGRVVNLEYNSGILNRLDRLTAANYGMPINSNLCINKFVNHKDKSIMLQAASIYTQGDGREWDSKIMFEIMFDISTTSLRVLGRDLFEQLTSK

| Structure (SMILES) | IC50 [1] [µM] | IC50 [2] [µM] | IC50 [3] [µM] | IC50 [4] [µM] | IC50 [5] [µM] | IC95 [6] [µM] |
| --- | --- | --- | --- | --- | --- | --- |
| C=C(CC[C@@H](C)[C@H]1CC(=O)C2=C3CC[C@H]4C(C)(C)[C@@H](O)[C@H](O)C[C@]4(C)C3=C[C@H](OC(C)=O)[C@@]21C)C(C)C | 25 | 40 | > 50 | > 50 |  |  |
| C=C(CC[C@@H](C)[C@H]1CC=C2C3=C([C@@H](O)[C@H](OC(C)=O)[C@@]21C)[C@@]1(C)C[C@@H]2O[C@@H]2C(C)(C)[C@@H]1CC3)C(C)C | > 50 | > 50 | > 50 | > 50 |  |  |
| COC(=O)C[C@@](C)(O)CC(=O)O[C@@H]1C[C@]2(C)C3=C(CC[C@H]2C(C)(C)C1=O)[C@]1(C)CC[C@H]([C@H](C)CCC(O)C(C)(C)O)[C@@]1(C)CC3 (stereo partly specified) | 70 | > 100 | > 50 | > 50 |  |  |
| CC(=O)O[C@H]1[C@H](O)C2=C(CC[C@H]3C(C)(C)[C@@H](OS(=O)(=O)O)[C@H](OC(=O)CCCCCCCCCCCCCCCO)C[C@]23C)C2=CC[C@H]([C@H](C)CCC3(C(C)(C)O)CO3)[C@]21C (stereo partly specified) | 5 | 14 | > 50 | > 50 | 10 | 6 |
| C=C(CC[C@@H](C)[C@H]1CC=C2C3=C([C@@H](O)[C@H](OC(C)=O)[C@@]21C)[C@@]1(C)C[C@@H](OC(=O)CN)[C@H](O)C(C)(C)[C@@H]1CC3)C(C)C | 23 | > 50 | > 50 | > 50 |  |  |
| C=C(CC[C@@H](C)[C@H]1CC=C2C3=C([C@@H](O)[C@H](OC(C)=O)[C@@]21C)[C@@]1(C)C[C@@H](OCOC)[C@H](O)C(C)(C)[C@@H]1CC3)C(C)C | > 80 | > 80 | > 50 | > 50 |  |  |
| C=C(CC[C@@H](C)[C@H]1CC=C2C3=C([C@@H](O)[C@H](OC(C)=O)[C@@]21C)[C@@]1(C)C[C@@H](O)[C@H](OCOC)C(C)(C)[C@@H]1CC3)C(C)C | > 80 | > 80 | > 50 | > 50 |  |  |
| C=C(CC[C@@H](C)[C@H]1CC=C2C3=C([C@@H](O)[C@H](OC(C)=O)[C@@]21C)[C@@]1(C)C[C@@H](OC(=O)CCC(=O)NO)[C@H](O)C(C)(C)[C@@H]1CC3)C(C)C | 8 | > 50 | > 50 | > 50 |  |  |
| C=C(CC[C@@H](C)[C@H]1CC=C2C3=C([C@@H](O)[C@H](OC(C)=O)[C@@]21C)[C@@]1(C)C[C@@H](O)[C@H](OC(=O)c2ccccc2)C(C)(C)[C@@H]1CC3)C(C)C | > 80 | > 80 | > 50 | > 50 |  |  |
| C=C(CC[C@@H](C)[C@H]1CC=C2C3=C([C@@H](OC(C)=O)[C@H](OC(C)=O)[C@@]21C)[C@@]1(C)C[C@@H](OC(C)=O)[C@H](OC(C)=O)C(C)(C)[C@@H]1CC3)C(C)C | > 50 | > 50 | > 50 | > 50 |  |  |
| C=C(CC[C@@H](C)[C@H]1CC=C2C3=C([C@@H](O)[C@H](OC(C)=O)[C@@]21C)[C@@]1(C)C[C@@H](OC(=O)c2ccccc2)[C@H](O)C(C)(C)[C@@H]1CC3)C(C)C | > 80 | > 80 | > 50 | > 50 |  |  |
| C=C(CC[C@@H](C)[C@H]1CC=C2C3=C([C@@H](O)[C@H](OC(C)=O)[C@@]21C)[C@@]1(C)C[C@@H](OCOC)[C@H](OCOC)C(C)(C)[C@@H]1CC3)C(C)C | > 80 | > 80 | > 50 | > 50 |  |  |
| C=C(CC[C@@H](C)[C@H]1CC=C2C3=C([C@@H](O)[C@H](O)[C@@]21C)[C@@]1(C)C[C@@H](O)[C@H](O)C(C)(C)[C@@H]1CC3)C(C)C | 48 | > 50 | > 50 | > 50 |  |  |
| C[C@H](CCC(O)C(C)(C)O)[C@H]1CC[C@@]2(C)C3=C(CC[C@]12C)[C@@]1(C)C[C@@H](OC(=O)CC(C)(O)CC(=O)O)C(=O)C(C)(C)[C@@H]1CC3 (stereo partly specified) [CLAVARIC ACID] | 47 | 85 | > 50 | > 50 |  |  |
| C[C@H](CCC(O)C(C)(C)O)[C@H]1CC[C@@]2(C)C3=C(CC[C@]12C)[C@@]1(C)C[C@@H](O)C(=O)C(C)(C)[C@@H]1CC3 (stereo partly specified) [CLAVARINONE] | 68 | > 100 | > 50 | > 50 |  |  |
| C=C(CC[C@@H](C)[C@H]1CC=C2C3=C([C@@H](O)[C@H](OC(C)=O)[C@@]21C)[C@@]1(C)C[C@@H](O)[C@H](O)C(C)(C)[C@@H]1CC3)C(C)C [INTEGRACIDE B] | 82 | > 100 | > 50 | > 50 |  |  |

From ChEMBL document CHEMBL1147233, “Chemistry and structure-activity relationship of HIV-1 integrase inhibitor integracide B and related natural products” (J Nat Prod, 2003)
